The values that follow come from ChEMBL document CHEMBL5029154, “Design, Synthesis, and Biological Evaluation of Organic Nitrite (NO2-) Donors as Potential Anticerebral Ischemia Agents” (J Med Chem, 2021).

Values after ≈ are worked out from the molar mass of the structure shown. Active and inactive are the calls of the source. No cut-off for these calls is given here.

Series [1] has as its system HUVEC. The series can be described thus: Angiogenesis activity in HUVEC cells assessed as increase in tube formation at 1.8 uM measured after 8 hrs by inverted microscopy. In kind it is functional, cell-based. As to conditions: Homo sapiens. In a few lines:
(§1)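 Early-passage HUVECs (passages 2–6), grown in DMEM with 10% FBS, glutamine, pyruvate and antibiotics, were seeded at 8 × 10⁴ cells/well on Matrigel. They were exposed to vehicle or compound for 8 h at 37 °C, 5% CO₂. Tubes were counted under an inverted microscope.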

The subject of series [2] is Rattus norvegicus. As to the kind of experiment: Neuroprotective activity against middle cerebral artery occlusion-induced ischemia-reperfusion injury Sprague-Dawley rat model assessed as decrease in cerebral infarct volume at 95 to 9500 microg/kg, iv pretreated for 2 hrs followed by reperfusion measured after 24 hrs. It is filed as functional, organism-based. Conditions: dose 95-9500 µg/kg. In a few lines:
(§2)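 Male SD rats (N = 8/group) were dosed iv at 95, 950 or 9500 μg/kg 2 h before 2 h MCAO (nylon suture, chloral hydrate anesthesia), then reperfused. Where used, PTIO 1 mg/kg iv was given 30 min before compound. At 24 h, blinded assessment covered Longa deficit score, TTC-stained 2 mm sections (infarct area/whole area), and edema by wet/dry weight.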

The subject of series [3] is Rattus norvegicus. As to the kind of experiment: Angiogenic activity in middle cerebral artery occlusion-induced ischemia-reperfusion injury Sprague-Dawley rat model assessed as tube formation in cerebral ischemic penumbra at 95 to 9500 microg/kg, iv treated immediately reperfusion measured after 7 days by immunofluoresence assay. In kind it is functional, organism-based. Conditions: dose 95-9500 µg/kg, time 7.0 day. Put shortly: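 After MCAO/reperfusion, SD rats (N = 5/group) were dosed iv immediately after reperfusion and then daily for 7 days, with or without PTIO. Paraffin brain sections (3 μm) were immunostained for CD31, Ki67 and Aurora B with DAPI. Vascular density was CD31⁺/DAPI⁺; proliferating endothelium was CD31⁺Ki67⁺/CD31⁺.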

Series [4] is described as follows: Neuroprotective activity against in OGD/R-induced rat cortical neuron apoptosis assessed as necrotic cells pretreated at 1.8 uM for 24 hrs followed by subjected to OGD for 2 hrs measured after 24 hrs under normoxic condition by PI/FITC-H staining based flow cytometry (reference value: 3.68%). In kind it is functional, Cortical neurone.
Series [5] relates to Rattus norvegicus. As to the kind of experiment: Neuroprotective activity against middle cerebral artery occlusion-induced ischemia-reperfusion injury Sprague-Dawley rat model assessed as decrease in neurologic deficit scores at 95 to 9500 microg/kg, iv treated immediately reperfusion measured after 24 hrs. In kind it is functional, organism-based. Conditions: dose 95-9500 µg/kg. Put shortly: (§3)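 Male SD rats (12 weeks, 200–220 g; N = 8/group) underwent MCAO under […] (350 mg/kg) using a nylon intraluminal suture for 2 h, then reperfusion. Compound (95, 950 or 9500 μg/kg) was given iv immediately after reperfusion; where used, PTIO 1 mg/kg iv was given 30 min before. At 24 h, blinded scoring covered Longa neurological deficit, TTC infarct area/whole area, and edema from wet/dry brain weight (105 °C, 24 h).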

For series [6], the system named is Rattus norvegicus. The series can be described thus: Neuroprotective activity against middle cerebral artery occlusion-induced ischemia-reperfusion injury Sprague-Dawley rat model assessed as decrease in brain infarct volume at 95 to 9500 microg/kg, iv treated immediately reperfusion in presence of PTIO measured after 24 hrs. Conditions: dose 95-9500 µg/kg. It is filed as functional, organism-based. Put shortly: as §3

Series [7] deals with Cortical neurone. The series can be described thus: Neuroprotective activity against in OGD/R-induced rat cortical neuron cytotoxicity assessed as activation of NO/cGMP/PKG pathway by measuring increase in cGMP level pretreated at 1.8 uM for 24 hrs followed by subjected to OGD for 2 hrs measured after 24 hrs under normoxic condition by ELISA. In kind it is functional, tissue-based.

A short description of series [8]: Lipo-hydro partition coefficient, logP of compound. Conditions: octanol/water. In kind it is physicochemical.
The test system of series [9] is Rattus norvegicus. As to the kind of experiment: Neuroprotective activity against middle cerebral artery occlusion-induced ischemia-reperfusion injury Sprague-Dawley rat model assessed as increase in AuroraB + cells in cerebral ischemic penumbra at 95 to 950 microg/kg, iv treated immediately reperfusion measured after 24 hrs in presence of PTIO by immunofluoresence assay. In kind it is functional, organism-based. As to conditions: dose 95-950 µg/kg.

A short description of series [10]: GSH reactivity assessed as reaction rate measured at 4 equiv of GSH upto 24 hrs by HPLC analysis. It is filed as ADME.
For series [11], the system named is Cortical neurone. As to the kind of experiment: Neuroprotective activity against in OGD/R-induced rat cortical neuron cytotoxicity assessed as activation of NO/cGMP/PKG pathway by measuring increase in cGMP level pretreated at 1.8 uM for 24 hrs followed by subjected to OGD for 2 hrs measured after 24 hrs under normoxic condition in presence of NS2028 by ELISA. In kind it is functional, tissue-based.

The test system of series [12] is Rattus norvegicus. As to the kind of experiment: Neuroprotective activity against middle cerebral artery occlusion-induced ischemia-reperfusion injury Sprague-Dawley rat model assessed as decrease in neurologic deficit scores at 95 to 9500 microg/kg, iv pretreated for 2 hrs followed by reperfusion measured after 24 hrs. It is filed as functional, organism-based. As to conditions: dose 95-9500 µg/kg. In a few lines:
as §2

Series [13] has as its system HUVEC. The series can be described thus: Angiogenesis activity in HUVEC cells assessed as increase in tube formation at 1.8 uM measured after 8 hrs in presence of NS2028 by inverted microscopy. It is filed as functional, cell-based. Conditions: Homo sapiens. In a few lines:
as §1

The subject of series [14] is Rattus norvegicus. The series can be described thus: Neuroprotective activity against middle cerebral artery occlusion-induced ischemia-reperfusion injury Sprague-Dawley rat model assessed as increase in HO-1 expression in cerebral ischemic penumbra at 950 microg/kg, iv treated immediately reperfusion measured after 24 hrs. In kind it is functional, organism-based. Conditions: dose 950.0 µg/kg. Put shortly: (§4)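 MCAO rat brain paraffin sections (3 μm) were blocked with 10% goat serum and stained by IHC for NQO-1 and HO-1 (1:200) and phospho-Nrf2 (1:100), with DAB detection and rabbit IgG as negative control. Average optical density of positive cells was scored blinded over five fields per sample.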

Series [15] concerns Cortical neurone. As to the kind of experiment: Induction of Nrf2 protein level in OGD/R-induced rat primary cortical neuron pretreated at 1.8 uM for 24 hrs followed by subjected to OGD for 2 hrs measured after 24 hrs under normoxic condition by Western blot analysis. It is filed as functional, tissue-based. In a few lines:
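Primary rat cortical neurons were pretreated with 1.8 μM compound for 24 h, given 2 h OGD, then 24 h normoxic culture. Nrf2, HO-1 and NQO1 mRNA were measured by RT-qPCR. Cytoplasmic and nuclear protein (30 μg/lane) were blotted for Nrf2, with lamin A and β-actin as references, and quantified by densitometry as the nuclear:cytoplasmic ratio. Three independent experiments, mean ± SD.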

Series [16] can be described thus: Solubility of compound in water. In kind it is physicochemical.
Series [17] relates to Rattus norvegicus. As to the kind of experiment: Neuroprotective activity against middle cerebral artery occlusion-induced ischemia-reperfusion injury Sprague-Dawley rat model assessed as increase in NQO1 expression in cerebral ischemic penumbra at 950 microg/kg, iv treated immediately reperfusion measured after 24 hrs. In kind it is functional, organism-based. As to conditions: dose 950.0 µg/kg. Put shortly: as §4

The nature of series [18]: Neuroprotective activity against in OGD/R-induced rat cortical neuron apoptosis assessed as early apoptotic cells pretreated at 1.8 uM for 24 hrs followed by subjected to OGD for 2 hrs measured after 24 hrs under normoxic condition by PI/FITC-H staining based flow cytometry (reference value: 58.46%). In kind it is functional, Cortical neurone.
In series [19] the test system is Rattus norvegicus. The series can be described thus: Neuroprotective activity against middle cerebral artery occlusion-induced ischemia-reperfusion injury Sprague-Dawley rat model assessed as decrease in cerebral edema degree at 950 microg/kg, iv pretreated for 2 hrs followed by reperfusion measured after 24 hrs in presence of PTIO. Conditions: dose 950.0 µg/kg. It is filed as functional, organism-based. Put shortly: as §2

Series [20] relates to Cortical neurone. As to the kind of experiment: Neuroprotective activity against in OGD/R-induced Sprague-Dawley rat cortical neuron injury assessed as cell viability pretreated at 1.8 uM for 24 hrs followed by subjected to OGD for 2 hrs measured after 24 hrs under normoxic condition. It is filed as functional, tissue-based. In a few lines:
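Cortical neurons were isolated from SD rat cortex by enzymatic digestion, plated on poly-lysine in 10% FBS DMEM, and pretreated 24 h at 1.8 μM in basal medium with 2% B27. OGD was run in glucose/FBS-free DMEM under 1% O₂, followed by 24 h reoxygenation in 10% FBS DMEM. Viability was read by MTT; apoptosis was also assessed. Three independent experiments.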

In the case of `O=C(/C(=C/c1ccccc1)C[N+](=O)[O-])c1ccccc1`, the result in the series with HUVEC [1], in the series with Rattus norvegicus [2], with Rattus norvegicus [3], in the series on Rattus norvegicus [5], in the series on Cortical neurone [7] and in the series on Rattus norvegicus [12] was Active. Moreover, the outcome in the series with Rattus norvegicus [14], in the series on Cortical neurone [15], in the series with Rattus norvegicus [17] and in the series with Cortical neurone [20] was Active. Besides, the Activity in [4] was 1.28%; in series [10] it was 0.0299 h⁻¹; in series [18] it was 7.21%. The result in the series with Rattus norvegicus [6], in the series with Rattus norvegicus [9], in the series with Cortical neurone [11], in the series with HUVEC [13] and in the series with Rattus norvegicus [19] was inactive. The same compound came in with a logP in [8] of 0.54. This compound also showed a solubility in [16] of 33.2 µg/mL (≈ 124 µM).
